M4 antag: antagonists of human muscarinic M4 receptor (CHRM4); P08173; CHO-hM4 cells, ACh EC80, Fluo-8 calcium fluorescence; inhibition, % at 3 µM; 360,000 compounds, 0.73% hits; AID 624125;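 active = inhibition above its plate's cutoff, the mean inhibition of sample wells plus 3 SD, cut at about 27% in these data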;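 note: 0% = acetylcholine EC80 with DMSO and 100% = DMSO without agonist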
Target sequence (P08173 whole entry, looked up): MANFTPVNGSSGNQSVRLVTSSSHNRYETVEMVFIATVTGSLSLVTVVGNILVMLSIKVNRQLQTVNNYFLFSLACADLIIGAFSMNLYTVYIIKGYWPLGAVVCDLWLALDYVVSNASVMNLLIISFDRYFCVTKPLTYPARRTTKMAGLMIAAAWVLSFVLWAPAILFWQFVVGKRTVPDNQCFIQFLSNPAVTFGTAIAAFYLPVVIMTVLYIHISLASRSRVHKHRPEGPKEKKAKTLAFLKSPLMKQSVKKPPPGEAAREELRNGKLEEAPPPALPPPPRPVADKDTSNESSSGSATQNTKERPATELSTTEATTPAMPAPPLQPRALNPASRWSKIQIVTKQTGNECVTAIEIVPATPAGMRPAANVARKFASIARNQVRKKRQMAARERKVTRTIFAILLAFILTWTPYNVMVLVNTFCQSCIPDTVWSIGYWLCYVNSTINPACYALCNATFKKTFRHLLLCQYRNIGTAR
M4 PAM: potentiates acetylcholine response at human M4 receptor. P08173. CHO-K1 hM4/Gqi5, Fluo-8 calcium fluorescence, ACh EC20; 0% = ACh EC20, 100% = maximal ACh. activation, % at 3 µM. 360,000 compounds, 0.4% hits. AID 624126;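 active = activation above its plate's cutoff, the mean activation of sample wells plus 3 SD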
M5 antag: antagonists of human muscarinic M5 receptor (CHRM5); 360,000 compounds, 0.59% hits; inhibition, % at 3 µM; CHO-hM5 cells, Fluo-8 calcium fluorescence, ACh EC80; P08912;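 active = inhibition above a per-plate cutoff, the mean of that plate's test compounds plus 3 SD, cut at about 27% in these data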;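 note: 0% = acetylcholine EC80 with DMSO and 100% = DMSO without agonist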
CHRM5 PAM: potentiates acetylcholine response at human M5 receptor | AID 624038 | activation, % at 3 µM | 360,000 compounds, 0.3% hits | CHO-K1 hM5, Fluo-8 calcium, ACh EC20 PAM; 0% = ACh EC20, 100% = ACh EC100 | P08912;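 active = activation above the run cutoff, the mean activation of all test compounds plus 3 SD, cut at about 18% in these data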
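System: CHO-K1 hM5 cells. Reagent: acetylcholine, EC20 level. Compound dosing: single dose, 3 µM nominal final test concentration. Timing: Post-acetylcholine fluorescence recording 140 s. Detection: Fluo-8 calcium fluorescence. Read-out: % activation, ACh-normalized. Benchmarks: ACh EC20 and EC100 wells. Repeats: singlicate, one well per test compound.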
CHRM4 agonist: CHRM4 agonism in calcium assay. CHO-K1 hM4/Gqi5, Fluo-8 calcium fluorescence; vehicle 0%, full acetylcholine response 100%. AID 624127. activation, % at 3 µM. 360,000 compounds, 0.14% hits. P08173;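 active = activation above the run mean over all test wells plus 3 SD, cut at about 32% in these data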;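 note: peak over basal fluorescence ratio per well then scaled between controls; 0% = DMSO wells and 100% = acetylcholine at EC100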
CHRM5 agonist: agonists of human muscarinic M5 receptor (CHRM5). P08912. CHO-K1 hM5 cells, Fluo-8 calcium fluorescence; 0% DMSO wells, 100% maximal acetylcholine response. activation, % at 3 µM. 360,000 compounds, 0.19% hits;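 active = activation above the run's mean over test compounds plus 3 SD, cut at about 23% in these data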;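 note: signal is peak over basal fluorescence ratio across the kinetic read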
An asterisk follows results filed as active. Hits are enriched below; roughly 1.8% of the tested compounds scored in any of these assays.

SMILES	M4 antag	M4 PAM	M5 antag	CHRM5 PAM	CHRM4 agonist	CHRM5 agonist
CC(C)CN(Cc1c(O)ccc2c3c(c(=O)oc12)CCC3)CC(C)C	28.1*	-30.3	-9.7	6.0	-0.6	-1.9
COc1cc(-c2noc(C)c2-c2ccc(N(C)C)nc2)cc(OC)c1OC	-3.0	-7.2	12.0	-11.6	35.8*	36.1*
O=C(c1cn(-c2ccccc2)nc1-c1cccnc1)N1CCN(S(=O)(=O)c2cccc(F)c2)CC1	-12.7	10.6	-9.7	1.7	1.5	-3.8
O=C1/C(=C\c2cc([N+](=O)[O-])ccc2O)SC(=S)N1Cc1ccc(Cl)cc1	30.0*	-22.6	28.5*	-11.3	17.3	15.7
O=C(CCNc1ccc(Cc2ccncc2)cc1)c1cccc([N+](=O)[O-])c1	27.6*	-19.4	21.6	-16.5	3.1	-7.9
C[N+]1(CC(=O)OCCCc2ccccc2)CCCCC1	-8.9	-4.8	7.8	-13.3	0.7	-15.2
Cc1ccc(NC(=O)COC(=O)c2ccc(NC(=O)CC#N)cc2)cc1S(=O)(=O)N1CCOCC1	6.8	-2.0	8.6	1.4	1.5	2.6
COc1cccc(C2SCC(=O)N2c2ccc(Br)cc2)c1OC (stereo unspecified)	65.7*	-39.0	34.7*	-19.8	-2.3	-8.1
O=C(N/N=C/c1cn(-c2cccs2)nc1-c1ccccc1)c1ccccc1O	14.7	-14.3	28.2*	-16.9	12.4	2.1
CCN(CC)c1ccc2c(Cl)c(Br)c(=O)oc2c1	62.2*	-17.1	70.1*	-19.1	26.9	28.0*
CC[C@H](C)Cc1cn([C@@H](CCCCN)C(=O)NCCCCCCCCCCC(=O)N2CCNCC2)nn1	-4.5	3.4	2.5	6.7	0.0	-9.9
O=C(NCCN1CCC(n2c(=O)[nH]c3ccccc32)CC1)c1cccnc1Cl	-5.8	1.2	8.6	-0.2	1.0	-0.8
CCCCC(=O)Nc1ccc2c(c1)nc1n2CCOC1	-9.0	2.2	-5.5	-1.1	0.5	-0.5
S=C(NCCc1ccc(Cl)cc1)Nc1ccc(Cl)cc1Cl	9.0	-15.6	34.9*	-18.2	6.9	-1.5
CCN(CC)CCN1C(=O)c2ccccc2NC1c1ccccc1F (stereo unspecified)	29.3*	-15.3	13.7	-22.6	0.5	-6.8
CC(=O)Nc1cccc(NC(=O)c2ccccc2Cl)c1	7.3	3.2	2.5	-2.8	0.7	-0.2
Cc1cc(C)c2c(=O)n(CC(=O)Nc3ccc(Cl)cc3)sc2n1	30.7*	-38.1	9.9	-11.3	61.0*	16.7
O=C(NCCC1=CCCCC1)C(=O)NCCc1ccc(Cl)cc1	-8.0	9.8	11.6	-1.1	1.9	-1.9
CC(=O)N(C(C)=O)c1ncn(C)c1S(=O)(=O)Nc1ccccc1	-6.8	7.2	16.1	-7.7	0.1	-0.2
Cc1ccc(C(=O)NNC(=O)c2ccoc2C)s1	1.4	-5.3	2.6	-2.0	-0.4	2.2
CCOc1ccc(C(=O)NCC(C)CN(C)C)cc1OCC (stereo unspecified)	-3.3	7.7	17.8	22.3*	0.5	-2.0
CCCCCCCCCC[n+]1cccc2c3ccccc3ccc21	57.8*	-23.0	45.5*	-29.6	5.3	-9.4
O=C(Nc1cc2c3c(c1)CC(=O)N3CCC2)c1ccccc1Br	-0.6	-0.8	0.3	2.9	0.9	-0.6
CCC(C)(CC(=O)Nc1nccs1)c1ccccc1 (stereo unspecified)	3.8	-10.6	21.1	-10.0	15.7	-0.5
CC(=O)N1CCN(C(=O)c2cc3c(s2)CCC(C)C3)CC1 (stereo unspecified)	-22.9	6.5	-3.6	0.7	1.6	-2.5
SMILES	M4 antag	M4 PAM	M5 antag	CHRM5 PAM	CHRM4 agonist	CHRM5 agonist
C[C@@H]1CN([C@@H](C)CO)S(=O)(=O)c2ccc(Br)cc2O[C@@H]1CN(C)C(=O)c1ccccn1	-12.7	3.8	-7.9	3.5	-0.1	0.2
CC(C)(C)C(=O)Nc1ccc(S(=O)(=O)Nc2ccccn2)cc1	-8.7	24.8*	-9.2	10.2	2.7	-3.1
CCOC(=O)c1ccc(NC(=O)c2nc[nH]c2C(=O)N(C)CCO)cc1	-7.8	1.1	-19.4	7.2	1.0	3.4
Cc1cc(C)c(S(=O)(=O)c2cccc(C)c2C)c(=O)[nH]1	1.6	-3.1	-0.8	-0.5	1.8	-3.7
CCOc1ccc(NC(=O)CN2C(=O)S/C(=C/c3cccn3C)C2=O)cc1	1.4	-5.3	27.9*	-16.0	1.7	-3.6
CN(/N=C/c1ccc(-c2ccc([N+](=O)[O-])cc2)o1)c1ccccc1	10.0	-10.4	25.0	-3.7	16.2	33.6*
Cc1cn([C@H]2C[C@H](O)[C@@H](CCC(=O)NCCc3cnc[nH]3)O2)c(=O)[nH]c1=O	-8.4	-1.2	-2.9	-3.7	-0.1	1.6
Nc1c(-c2ccc(Cl)cc2)cnn1-c1cccc([N+](=O)[O-])c1	10.5	-9.6	33.2*	-19.1	2.4	-6.3
Cc1c(CCOC(=O)c2cc([N+](=O)[O-])cc([N+](=O)[O-])c2)sc[n+]1CC(=O)c1ccccc1	3.6	-9.3	2.5	4.4	1.2	-15.3
COc1ccccc1C(=O)Oc1ccc2ccc(=O)oc2c1	-11.4	-2.7	-4.9	4.0	2.5	-2.0
Cc1cc(=O)oc2c(C)c(OC(C)C(=O)Nc3ccc(N4CCC(C)CC4)cc3)ccc12 (stereo unspecified)	-18.8	-3.5	-13.6	21.3*	-0.2	-2.4
COC(=O)Cn1c(O)c(N=NC(=O)CNC(=O)c2ccc3c(c2)OCCO3)c2ccccc21	-1.1	2.0	-1.3	10.9	3.3	-8.6
O=C(CSc1nnc(NC(=O)c2ccc3c(c2)OCO3)s1)NCc1ccco1	1.2	-2.1	-0.5	6.7	8.1	1.0
S=C1NCN(Cc2ccccc2)CN1C1CCCCC1	-0.3	-0.1	-8.9	20.8*	0.8	-0.8
Cc1cc(-c2nnc(CCC(=O)N(C)C(C)c3cccs3)o2)no1 (stereo unspecified)	5.3	6.1	5.1	10.3	0.4	0.4
CCN1C(=O)[C@H]2[C@@H](c3ccc(-c4ccccc4)cc3)N[C@@](Cc3ccccc3)(C(=O)OC)[C@H]2C1=O	-14.2	16.7	5.4	1.3	0.4	-2.0
CCOC(=O)N1CCC(N(CCN(C)C)C(=S)Nc2ccccc2OCC)CC1	6.7	-17.8	2.2	37.6*	1.4	-4.7
CCCCOc1cc(NCc2ccccc2)c2ncn(C(C)C)c2c1	-23.3	28.8*	7.7	12.8	11.2	12.6

Bioassay records from PubChem BioAssay.
